Test results as given in ChEMBL document CHEMBL1154616, “Synthesis and antitumor activity studies of some new fused 1,2,4-triazole derivatives carrying 2,4-dichloro-5-fluorophenyl moiety” (Eur J Med Chem, 2009).

Assays:
Format in all cases: functional
[1] = system: DU-145; assay: Anticancer activity against human DU145 cells after 48 hrs by sulforhodamine B assay; details: DU-145, 48 h
How it was run: (§1)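 Full 60-cell-line panel, compounds tested over a five-log dose range. Cells are preincubated on microtiter plates, the agent is added, and cultures run 48 h. The end point is sulphorhodamine B protein staining. GI50 is taken as the concentration giving 50% growth inhibition relative to untreated control cells.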

[2] = system: HCT-15; assay: Anticancer activity against human HCT15 cells after 48 hrs by sulforhodamine B assay; details: HCT-15, 48 h; how it was run: as §1
[3] = system: SNB-19; assay: Anticancer activity against human SNB19 cells after 48 hrs by sulforhodamine B assay; details: SNB-19, 48 h; how it was run: as §1
[4] = system: MCF7; assay: Anticancer activity against human MCF7 cells assessed as cell growth at 100 uM after 48 hrs by sulforhodamine B assay relative to control; details: MCF7, 48 h, read-out: Activity
How it was run: (§2)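 Three-cell-line prescreen (NCI-H460 lung, MCF7 breast, SF 268 CNS), each preincubated on microtiter plates. The agent is added at a single concentration and cultures are incubated 48 h. Growth is read by sulphorhodamine B protein staining and reported as percent growth of treated versus untreated control cells; negative values indicate cell kill.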

[5] = system: HOP-92; assay: Anticancer activity against human HOP92 cells after 48 hrs by sulforhodamine B assay; details: HOP-92, 48 h; how it was run: as §1
[6] = system: SNB-75; assay: Anticancer activity against human SNB75 cells after 48 hrs by sulforhodamine B assay; details: SNB-75, 48 h
How it was run: (§3)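 Cells from the 60-line full panel are preincubated on microtiter plates, then treated across a five-log dose range for 48 h. Growth is read with the protein-binding dye sulforhodamine B. GI50 is the concentration giving 50% growth inhibition relative to untreated control cells.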

[7] = system: LOX IMVI; assay: Anticancer activity against human LOXIMVI cells after 48 hrs by sulforhodamine B assay; how it was run: as §1
[8] = system: MDA-MB-435; assay: Anticancer activity against human MDA-MB-435 cells after 48 hrs by sulforhodamine B assay; details: MDA-MB-435, 48 h; how it was run: as §1
[9] = system: NCI-H460; assay: Anticancer activity against human NCI-H460 cells assessed as cell growth at 100 uM after 48 hrs by sulforhodamine B assay relative to control; details: NCI-H460, 48 h, read-out: Activity; how it was run: as §2
[10] = system: OVCAR-5; assay: Anticancer activity against human OVCAR5 cells after 48 hrs by sulforhodamine B assay; details: OVCAR-5, 48 h; how it was run: as §1
[11] = system: KM12; assay: Anticancer activity against human KM12 cells after 48 hrs by sulforhodamine B assay; details: KM12, 48 h; how it was run: as §1
[12] = system: CAKI-1; assay: Anticancer activity against human Caki1 cells after 48 hrs by sulforhodamine B assay; details: CAKI-1, 48 h; how it was run: as §1
[13] = system: HL-60(TB); assay: Anticancer activity against human HL-60(TB) cells after 48 hrs by sulforhodamine B assay; details: HL-60, 48 h
How it was run: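 Run within the full 60-cell-line panel across a five-log dose range. GI50 was taken as the concentration causing 50% growth inhibition relative to untreated control cells.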

[14] = system: NCI-H460; assay: Anticancer activity against human NCI-H460 cells after 48 hrs by sulforhodamine B assay; details: NCI-H460, 48 h; how it was run: as §1
[15] = system: HCT-116; assay: Anticancer activity against human HCT116 cells after 48 hrs by sulforhodamine B assay; details: HCT-116, 48 h; how it was run: as §1
[16] = system: M14; assay: Anticancer activity against human M14 cells after 48 hrs by sulforhodamine B assay; details: M14, 48 h; how it was run: as §1
[17] = Anticancer activity against human Hs 578T cells after 48 hrs by sulforhodamine B assay; how it was run: as §1
[18] = system: RXF 393; assay: Anticancer activity against human RXF393 cells after 48 hrs by sulforhodamine B assay; details: RXF 393, 48 h; how it was run: as §1
[19] = system: HCC 2998; assay: Anticancer activity against human HCC2998 cells after 48 hrs by sulforhodamine B assay; details: HCC 2998, 48 h; how it was run: as §1
[20] = system: SF-268; assay: Anticancer activity against human SF268 cells after 48 hrs by sulforhodamine B assay; details: SF-268, 48 h; how it was run: as §1
[21] = system: ACHN; assay: Anticancer activity against human ACHN cells after 48 hrs by sulforhodamine B assay; how it was run: as §1
[22] = system: SR; assay: Anticancer activity against human SR cells after 48 hrs by sulforhodamine B assay; how it was run: as §3
[23] = system: HOP-62; assay: Anticancer activity against human HOP62 cells after 48 hrs by sulforhodamine B assay; details: HOP-62, 48 h; how it was run: as §1
[24] = system: EKVX; assay: Anticancer activity against human EKVX cells after 48 hrs by sulforhodamine B assay; how it was run: as §1
[25] = system: MOLT-4; assay: Anticancer activity against human MOLT4 cells after 48 hrs by sulforhodamine B assay; details: MOLT-4, 48 h; how it was run: as §1
[26] = system: 786-0; assay: Anticancer activity against human 786-0 cells after 48 hrs by sulforhodamine B assay; details: 786-0, 48 h; how it was run: as §1
[27] = system: MDA-MB-231; assay: Anticancer activity against human MDA-MB-231 cells after 48 hrs by sulforhodamine B assay; details: MDA-MB-231, 48 h; how it was run: as §1
[28] = system: SF-268; assay: Anticancer activity against human SF268 cells assessed as cell growth at 100 uM after 48 hrs by sulforhodamine B assay relative to control; details: SF-268, 48 h, read-out: Activity; how it was run: as §2
[29] = system: NCI-H322M; assay: Anticancer activity against human NCI-H322M cells after 48 hrs by sulforhodamine B assay; how it was run: as §1
[30] = system: CCRF-CEM; assay: Anticancer activity against human CCRF-CEM cells after 48 hrs by sulforhodamine B assay; how it was run: as §1
[31] = system: UO-31; assay: Anticancer activity against human UO31 cells after 48 hrs by sulforhodamine B assay; details: UO-31, 48 h; how it was run: as §3
[32] = system: PC-3; assay: Anticancer activity against human PC3 cells after 48 hrs by sulforhodamine B assay; details: PC-3, 48 h; how it was run: as §1
[33] = Anticancer activity against human […] cells after 48 hrs by sulforhodamine B assay; how it was run: as §1
[34] = system: A549; assay: Anticancer activity against human A549 cells after 48 hrs by sulforhodamine B assay; details: A549, 48 h; how it was run: as §1
[35] = system: NCI/ADR-RES; assay: Anticancer activity against human NCI/ADR-RES cells after 48 hrs by sulforhodamine B assay; how it was run: as §1
[36] = system: UACC-62; assay: Anticancer activity against human UACC62 cells after 48 hrs by sulforhodamine B assay; details: UACC-62, 48 h; how it was run: as §3
[37] = system: SK-OV-3; assay: Anticancer activity against human SKOV3 cells after 48 hrs by sulforhodamine B assay; details: SK-OV-3, 48 h; how it was run: as §1
[38] = system: NCI-H23; assay: Anticancer activity against human NCI-H23 cells after 48 hrs by sulforhodamine B assay; details: NCI-H23, 48 h; how it was run: as §1
[39] = system: HT-29; assay: Anticancer activity against human HT-29 cells after 48 hrs by sulforhodamine B assay; details: HT-29, 48 h; how it was run: as §1
[40] = system: COLO 205; assay: Anticancer activity against human COLO205 cells after 48 hrs by sulforhodamine B assay; details: COLO 205, 48 h; how it was run: as §1
[41] = system: T47D; assay: Anticancer activity against human T47D cells after 48 hrs by sulforhodamine B assay; how it was run: as §3
[42] = system: SF-295; assay: Anticancer activity against human SF295 cells after 48 hrs by sulforhodamine B assay; details: SF-295, 48 h; how it was run: as §1
[43] = system: NCI-H522; assay: Anticancer activity against human NCI-H522 cells after 48 hrs by sulforhodamine B assay; details: NCI-H522, 48 h; how it was run: as §1
[44] = system: Malme-3M; assay: Anticancer activity against human MALME-3M cells after 48 hrs by sulforhodamine B assay; how it was run: as §1

Fc1cc(-c2nnc3n2N=C(c2ccc(Cl)cc2Cl)CS3)c(Cl)cc1Cl
GI50 [1]: 49.5 µM | GI50 [2]: 38.3 µM | GI50 [3]: 25.4 µM | growth at 100 µM [4]: 69% | GI50 [5]: 54.2 µM | GI50 [6]: > 100 µM | GI50 [7]: 34.3 µM | GI50 [8]: 24.4 µM | growth at 100 µM [9]: 32% | GI50 [10]: > 100 µM | GI50 [11]: 41.9 µM | GI50 [12]: 35.9 µM | GI50 [13]: > 100 µM | GI50 [14]: 37.3 µM | GI50 [15]: 25.4 µM | GI50 [16]: 37.5 µM | GI50 [17]: 33.6 µM | GI50 [18]: 51 µM | GI50 [19]: 35 µM | GI50 [20]: 36.6 µM | GI50 [21]: 66.6 µM | GI50 [22]: > 100 µM | GI50 [23]: 44.2 µM | GI50 [24]: 58.5 µM | GI50 [25]: 75.1 µM | GI50 [26]: 47.1 µM | GI50 [27]: 33.7 µM | growth at 100 µM [28]: 76% | GI50 [29]: 76.4 µM | GI50 [30]: 27.6 µM | GI50 [31]: 60.2 µM | GI50 [32]: 39.2 µM | GI50 [33]: 25.3 µM | GI50 [34]: 58 µM | GI50 [35]: 30.8 µM | GI50 [36]: 24.9 µM | GI50 [37]: 48 µM | GI50 [38]: 82.5 µM | GI50 [39]: 40.5 µM | GI50 [40]: 32.9 µM | GI50 [41]: 17.7 µM | GI50 [42]: 36.4 µM | GI50 [43]: 50.8 µM | GI50 [44]: 26.6 µM
